# Source: PubChem BioAssay
# An excerpt weighted towards active compounds, which were near 4.1% of everything screened.
# KCNQ1 act – potentiates or activates the human KCNQ1 potassium channel | 0.35% of 310,000 active | CHO-K1 KCNQ1, thallium flux FluxOR fluorescence; active compounds read high | B-score at 10 µM | AID 2648 | P51787;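 active = fluorescence ratio B-score, a plate-corrected score, at least three library SD, with initial intensity B-score within 5 SD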
#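 Doses: Single concentration per compound, DMSO matched to controls | Test system: KCNQ1-transfected CHO-K1 cells | Timing: 90 min dye loading and 20 min compound exposure, both at room temperature | Measured by: Kinetic FluxOR thallium fluorescence, 10-s 1-Hz baseline, 110-s post-stimulus read | Medium: Assay buffer with matched DMSO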
# KCNK3 block – human KCNK3 channel inhibition, primary screen | O14649 | CHO-KCNK3 thallium flux, FluxOR fluorescence; active compounds read low | B-score at 10 µM | 0.84% of 340,000 active | AID 602410;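 active = B-score under library mean minus 4 SD, starting fluorescence ratio at most library mean plus 5 SD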;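 also: more negative B-score means stronger inhibition of thallium flux through KCNK3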
# KCC2 mod – KCC2 (human) Cl- transport modulation. B-score of Tl+ flux slope (higher = more flux/activation; lower = inhibition) at 10 µM. AID 1456. 2.2% of 190,000 active. KCC2 cells, thallium flux FluoZin-2 fluorescence. Q9H2X9;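 active = thallium flux slope and its plate-corrected score both differing from the plate sample mean at a set confidence after two filtering rounds, in either direction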;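 also: slope of fluorescence scaled to starting intensity during 10 to 20 s after thallium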
# KCNK9 inh – inhibitors of human KCNK9 two-pore domain potassium channel; 1.2% of 310,000 active; HEK293 KCNK9, FluxOR thallium flux fluorescence; active compounds read low; B-score at 10 µM; Q9NPC2;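 active = ratio B-score over 3 SD below the library mean, with starting fluorescence within 5 SD of its mean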;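 also: negative B-score means less thallium flux so channel inhibition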
# hERG rescue – compounds protecting human hERG from proarrhythmic drug block; 0.51% of 310,000 active; activation (rescue from dofetilide block), less the hit threshold, % at 10 µM; CHO-hERG, FluxOR thallium flux, dofetilide IC70 present; Q12809;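 active = activation above the mean of controls blocked by dofetilide plus 5 SD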;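 also: thallium influx through hERG after potassium depolarization seen as dye fluorescence rise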
# Target sequence (Q12809 whole entry, looked up): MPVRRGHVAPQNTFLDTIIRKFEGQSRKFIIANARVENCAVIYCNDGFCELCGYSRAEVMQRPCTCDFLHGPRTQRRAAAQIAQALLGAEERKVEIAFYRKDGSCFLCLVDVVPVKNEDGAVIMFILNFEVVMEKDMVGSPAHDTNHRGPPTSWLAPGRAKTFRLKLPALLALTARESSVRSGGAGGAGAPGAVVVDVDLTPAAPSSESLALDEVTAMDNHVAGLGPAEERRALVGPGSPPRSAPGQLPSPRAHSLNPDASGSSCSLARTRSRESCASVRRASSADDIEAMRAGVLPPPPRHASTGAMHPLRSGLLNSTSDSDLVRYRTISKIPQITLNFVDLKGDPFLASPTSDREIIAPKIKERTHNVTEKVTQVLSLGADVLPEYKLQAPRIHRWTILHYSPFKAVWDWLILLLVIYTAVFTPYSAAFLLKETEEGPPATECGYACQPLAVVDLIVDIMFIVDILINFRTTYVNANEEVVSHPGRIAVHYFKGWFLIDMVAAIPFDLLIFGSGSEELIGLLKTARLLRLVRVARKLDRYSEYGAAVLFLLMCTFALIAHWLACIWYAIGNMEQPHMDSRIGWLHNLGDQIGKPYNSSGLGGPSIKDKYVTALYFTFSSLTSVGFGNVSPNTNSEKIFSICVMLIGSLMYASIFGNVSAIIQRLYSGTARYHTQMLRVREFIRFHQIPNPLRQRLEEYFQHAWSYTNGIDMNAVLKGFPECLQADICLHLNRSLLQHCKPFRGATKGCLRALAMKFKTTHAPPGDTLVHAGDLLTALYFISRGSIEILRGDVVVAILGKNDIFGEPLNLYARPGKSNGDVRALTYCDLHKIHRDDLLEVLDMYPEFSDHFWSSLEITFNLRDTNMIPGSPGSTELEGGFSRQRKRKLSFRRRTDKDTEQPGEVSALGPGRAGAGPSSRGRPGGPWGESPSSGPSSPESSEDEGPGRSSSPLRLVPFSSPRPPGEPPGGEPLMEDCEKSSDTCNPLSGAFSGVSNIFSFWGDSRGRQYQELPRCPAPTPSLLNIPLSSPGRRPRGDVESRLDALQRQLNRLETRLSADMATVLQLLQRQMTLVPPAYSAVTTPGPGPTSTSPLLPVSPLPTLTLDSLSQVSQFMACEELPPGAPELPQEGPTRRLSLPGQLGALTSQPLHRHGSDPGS
# KCNQ1 block – inhibitors of human KCNQ1 potassium channel. AID 2642. B-score at 10 µM. 1.3% of 310,000 active. CHO-K1 KCNQ1, FluxOR thallium flux fluorescence; active compounds read high. P51787;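 active = compounds whose thallium flux B-score, printed positive for inhibition, exceeds three library SD while starting fluorescence stays within three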;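 also: channel opened by potassium depolarization with thallium stimulus after 20 min compound exposure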
# KCNK9 inh conf – confirmation of human KCNK9 potassium channel inhibitors | shares compounds with KCNK9 inh | 43% of 4,900 active | inhibition, % at 10 µM | AID 492992 | HEK293 KCNK9 cells, FluxOR thallium flux fluorescence;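 active = thallium signal inhibited by more than 5 SD of the compound-free buffer control wells, on both duplicate plates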;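 also: 0% = assay buffer control wells without compound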
# Kir2-1 spec – mouse Kir2.1 off-target activity of KCNK9 modulators. shares compounds with KCNK9 inh. Kir2.1 cells, FluxOR thallium flux fluorescence. inhibition, % at 10 µM. 4% of 4,900 active. AID 492993;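 active = thallium signal drop more than 5 SD beyond the mean of the no-compound control wells, seen in both duplicate plates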;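 also: signal is fluorescence rise after thallium addition divided by baseline fluorescence; plate controls were assay buffer only for no effect and full block by chlorpromazine control for full effect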
# HEK293 Tl ctr – second check of KCNK9 modulator effects in non-induced HEK293 cells; shares compounds with KCNK9 inh; FluxOR thallium flux; inhibition, % at 10 µM; 40% of 4,900 active; AID 492997;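 active = thallium signal drop beyond 5 SD of the untreated control mean, on both duplicate plates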;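 also: plate controls were buffer only IC0 wells for no effect and SID17386958 at its maximal inhibitory level for full effect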
# The depositor's hits bear a star; i = inactive; . = not tested or not shown.
SMILES,KCNQ1 act,KCNK3 block,KCC2 mod,KCNK9 inh,hERG rescue,KCNQ1 block,KCNK9 inh conf,Kir2-1 spec,HEK293 Tl ctr
COc1ccc(OC)c(C2SCCN2S(=O)(=O)c2cccc(C(F)(F)F)c2)c1 (stereo not drawn),i,i,0.28,-15*,-7,i,i,i,60%*
CN(C)c1nc(NCc2ccccc2)nc(N/N=C/c2ccc(Cl)cc2Cl)n1,i,i,0.25,i,-18,i,i,i,i
COC(=O)c1cc(NC(=O)C(C)c2ccc(CC(C)C)cc2)ccc1O (stereo not drawn),i,i,0.3,i,-5,i,i,i,i
Fc1cccc(F)c1[B-](F)(F)F,.,i,.,.,.,.,.,.,.
COc1ccc(C2=NN(C(=O)CSc3nc(=O)n4cc(C)ccc4n3)C(c3ccc(C)cc3)C2)cc1 (stereo not drawn),i,i,.,i,-14,i,.,.,.
O=C(O)COc1ccc(/C=C/c2nc(-c3ccccc3O)n[nH]2)cc1,i,i,.,i,-7,i,.,.,.
Cc1ccc(C)c(OCCC(=O)OCC(=O)NC(=O)NC2CCCC2)c1,i,i,.,i,-3,i,.,.,.
CCN=c1scc(-c2ccco2)n1/N=C/c1ccc(OC)c(O)c1,i,i,-1.7,i,-18,i,i,i,i
Cc1nc(N2CCOCC2)c2c(C)c(C(=O)Nc3ccccc3C(F)(F)F)sc2n1,i,i,-0.37,i,-12,i,.,.,.
O=C1NCCOC(=O)[C@@H](Cc2ccc(F)cc2)C/C=C\C[C@@H]1CC(=O)N(CCO)Cc1ccccc1,.,i,.,.,.,.,.,.,.
O=C(COC(=O)c1ccccc1NC(=O)c1ccccc1)c1cccc([N+](=O)[O-])c1,i,i,0.26,-14*,-11,i,69%*,i,32%*
COc1ccc(NC2CCCN(C(=O)CSc3ccccc3)C2)cc1 (stereo not drawn),i,i,.,i,-7,i,.,.,.
O=C(COc1ccc2ccccc2c1)N1c2ccccc2Sc2ccccc21,i,i,.,-13*,-3,i,56%*,i,46%*
COc1cccc(OCC(=O)N(C)Cc2nc(-c3cccc(C)c3)no2)c1,i,i,.,i,-4,i,i,i,i
CC1CCCN(c2nc(-c3cccnc3)nc3scc(-c4ccccc4)c23)C1 (stereo not drawn),i,i,-1.5,-9.1*,-15,i,35%*,i,35%*
Cc1cc(C(=O)COC(=O)CCC(=O)c2ccc3c(c2)OCCO3)c(C)n1Cc1ccco1,i,i,.,i,-7,i,i,i,i
Cc1cccc(OCc2n[nH]c(=S)n2-c2ccccc2)c1,i,i,0.088,i,-9,i,.,.,.
Clc1ccc(-c2ccc(-c3nn4c(-c5ccco5)nnc4s3)o2)cc1,i,i,0.59,-9.8*,-9,i,40%*,i,i
Cc1cc(=O)c2cc(Br)ccc2n1CC(=O)NCc1ccccc1,i,i,-0.53,-9.7*,-7,i,i,i,33%*
C=CCOc1ccc(CN(C)Cc2nc3cc(C(F)(F)F)ccc3c(=O)[nH]2)cc1,i,i,0.014,i,-16,i,i,i,i
N/C(Cc1ccc([N+](=O)[O-])cc1)=N\OC(=O)COc1cccc2ccccc12,i,i,-0.34,-8.3*,-9,i,i,i,37%*
Cc1cccc(N(C)S(=O)(=O)c2cccc3nsnc23)c1,i,i,-0.68,i,-5,i,.,.,.
O=C(Nc1cccc(F)c1)Nc1ccc2c(c1)OCO2,i,i,.,i,-6,i,.,.,.
COc1ccc(CC2(C)OC(c3ccc(C)c([N+](=O)[O-])c3)=NN2C(C)=O)cc1 (stereo not drawn),i,i,-1.9,i,-12,i,.,.,.
O=C(/C=C/c1ccccc1)c1ccc2c(c1)OCO2,i,i,0.23,i,-7,i,.,.,.
SMILES,KCNQ1 act,KCNK3 block,KCC2 mod,KCNK9 inh,hERG rescue,KCNQ1 block,KCNK9 inh conf,Kir2-1 spec,HEK293 Tl ctr
Cc1nc(N(C)Cc2ccccc2)c2nnn(Cc3ccccc3)c2n1,i,i,.,i,-14,i,i,i,i
CCCCOC1CC(c2ccc(OCc3ccc(OC)cc3)c(OC)c2)N(C)O1 (stereo not drawn),i,i,-0.15,i,-2,i,i,i,i
COC(=O)c1sc(S(=O)(=O)N2CCCCC2C)c(C(=O)OC)c1C (stereo not drawn),.,i,.,.,.,.,.,.,.
Cc1noc(C)c1NC(=O)Nc1ccc2c(c1)C(=O)N([C@H](C)CO)C[C@H](C)[C@H](CN(C)C)O2,.,i,.,.,.,.,.,.,.
C/C(=N\NC(=O)c1nn(C)c(C)c1Br)c1ccc(NC(=O)c2ccccc2F)cc1,i,i,0.54,-12*,-15,i,64%*,i,26%*
Cn1c(=O)c2c([nH]c(=S)n2CCCc2ccccc2)n(C)c1=O,i,i,.,i,-4,i,.,.,.
COc1ccccc1C1CCN(Cc2ccc3ccccc3c2)CC1,i,i,.,i,-20,i,i,28%*,i
COc1cccc(-c2nnc(-c3ccccc3NC(=O)c3ccc(C(C)(C)C)cc3)o2)c1,i,i,1.2,i,-10,i,.,.,.
COc1ccc(CNC(=O)c2ccccc2SCC(=O)N2CCCC2)cc1OC,i,i,.,i,-23,i,.,.,.
Cc1ccc(S(=O)(=O)N2CCN(C3CC(=O)N(CCc4ccccc4)C3=O)CC2)cc1C (stereo not drawn),i,i,-1.3,i,-10,i,i,i,i
COc1cccc(/C=N/Nc2ncnc3scc(-c4ccccc4)c23)c1O,i,i,-0.74,i,-6,i,i,i,i
O=C(N/N=C/c1ccccc1F)c1ccccc1OCc1ccccc1,i,i,.,i,-9,i,.,.,.
CCOc1cc(C2C(C#N)=C(N)OC3=C2C(=O)CC(C)(C)C3)cc([N+](=O)[O-])c1O (stereo not drawn),i,i,0.33,i,-4,i,.,.,.
CCn1cc(C2=NC(CC(C)C)CO2)c2ccccc21 (stereo not drawn),i,i,-1.2,i,-12,i,i,i,i
COc1ccc(OCC(=O)Nc2c3c(nn2C(C)(C)C)CSC3)cc1,i,i,-1.5,-14*,-14,i,57%*,i,24%*
